# Results from ChEMBL document CHEMBL3616400, “Design, Synthesis, and Evaluation of Triazole Derivatives That Induce Nrf2 Dependent Gene Products and Inhibit the Keap1-Nrf2 Protein-Protein Interaction” (J Med Chem, 2015).
# Activity calls are given as the source filed them. The rule behind the calls is not given here.
# Tests used:
# [1] = biological target: T1, Keap1/Nrf2 (Homo sapiens) (UniProt Q16236+Q14145); experiment: Inhibition of kelch domain of Keap1 (unknown origin) interaction to high affinity ETGE motif from Nrf2 unknown origin) at 100 uM by fluorescence polarization assay; type: protein assay
# How it was run: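 Fluorescence polarization competition. Keap1 Kelch domain with fluorescein-labelled ETGE peptide FITC-β-DEETGEF-OH (β = β-alanine). Displacement measured with a fixed 100 µM inhibitor; percent inhibition reported.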
# [2] = biological target: T2, Nuclear factor erythroid 2-related factor 2 (Mus musculus) (UniProt Q60795); experiment: Activation of Nrf2 in mouse Hepa1c1c7 cells assessed as induction of NQO1 production at 10 uM after 24 hrs by MTT colorimetric assay relative to control; type: cell-based
# T2 sequence (whole entry): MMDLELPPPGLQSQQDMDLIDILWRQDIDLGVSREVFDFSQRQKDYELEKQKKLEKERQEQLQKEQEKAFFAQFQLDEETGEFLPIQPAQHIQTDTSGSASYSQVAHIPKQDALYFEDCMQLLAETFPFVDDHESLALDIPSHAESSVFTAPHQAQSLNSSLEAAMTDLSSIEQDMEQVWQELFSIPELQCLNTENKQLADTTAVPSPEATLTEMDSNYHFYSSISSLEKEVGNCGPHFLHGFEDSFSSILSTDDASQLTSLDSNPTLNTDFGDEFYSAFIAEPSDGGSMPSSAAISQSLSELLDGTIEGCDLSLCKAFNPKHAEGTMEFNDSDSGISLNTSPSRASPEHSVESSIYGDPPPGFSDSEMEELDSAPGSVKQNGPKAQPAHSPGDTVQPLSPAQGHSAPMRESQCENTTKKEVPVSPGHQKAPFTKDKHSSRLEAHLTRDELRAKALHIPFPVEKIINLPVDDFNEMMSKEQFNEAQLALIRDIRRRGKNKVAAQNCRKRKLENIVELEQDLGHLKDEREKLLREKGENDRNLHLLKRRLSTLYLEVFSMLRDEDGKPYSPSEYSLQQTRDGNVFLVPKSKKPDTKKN
# How it was run: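 Hepa1c1c7 mouse hepatoma cells treated at a fixed 10 µM for 24 h. NQO1 enzyme activity read by colorimetric induction assay and expressed as fold induction over control.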
# [3] = biological target: T3, Keap1/Nrf2 (Homo sapiens, UniProt Q14145); experiment: Inhibition of kelch domain of Keap1 (unknown origin) interaction to high affinity ETGE motif from Nrf2 by fluorescence polarization assay; type: protein assay
# How it was run: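 Competitive fluorescence polarization, dose-response format. Keap1 Kelch domain with fluorescein-labelled Nrf2 ETGE peptide FITC-β-DEETGEF-OH. EC50 derived from dose-response curves.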
# [4] = biological target: T2, Nuclear factor erythroid 2-related factor 2 (Mus musculus); experiment: Activation of Nrf2 in mouse Hepa1c1c7 cells assessed as concentration required to 2 fold induction of NQO1 production after 24 hrs by MTT colorimetric assay; type: cell-based
# How it was run: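 Hepa1c1c7 mouse hepatoma cells exposed to a concentration range for 24 h. NQO1 enzymatic activity measured by colorimetric induction assay. Value reported as CD, the concentration giving a two-fold increase in NQO1 activity.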
# [5] = species: Mus musculus; experiment: Increase of Nrf2 protein level in mouse Hepa1c1c7 cells at 10 uM after 24 hrs by Western blot analysis; type: functional, cell-based
# How it was run: (§1)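 Hepa1c1c7 cells incubated with test compounds at 10 µM for various exposure times, up to 24 h. Nrf2, HO-1 and NQO1 protein levels assessed by Western blot.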
# [6] = species: Mus musculus; experiment: Increase of Nrf2 protein level in mouse Hepa1c1c7 cells at 10 uM by Western blot analysis; type: functional, cell-based; settings: TDE = time-dependent effect; how it was run: as §1
# [7] = biological target: T2, Nuclear factor erythroid 2-related factor 2 (Mus musculus); experiment: Activation of Nrf2 in mouse Hepa1c1c7 cells assessed as increase of HO-1 expression at 10 uM after 6 hrs by Western blot analysis; type: cell-based; how it was run: as §1
# [8] = biological target: T2, Nuclear factor erythroid 2-related factor 2 (Mus musculus); experiment: Activation of Nrf2 in mouse Hepa1c1c7 cells assessed as increase of NQO1 expression at 10 uM measured before 24 hrs by Western blot analysis; type: cell-based; how it was run: as §1
# [9] = biological target: T3, Keap1/Nrf2; experiment: Inhibition of Keap1 (unknown origin) interaction to Nrf2; type: protein assay
# [10] = biological target: T1, Keap1/Nrf2 (Homo sapiens); experiment: Inhibition of mCherry labeled Keap1 interaction to DLG motif from Nrf2 in human HEK293 cells at 10 uM by FRET based assay; type: cell-based
# How it was run: (§2)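 HEK293 cells were co-transfected with EGFP-Nrf2 and Keap1-mCherry. Each cell was imaged by FLIM twice: once basal and once 1 h after 10 µM compound. EGFP lifetime and FRET efficiency were calculated in the cytoplasm. High- and low-FRET-efficiency populations were scored to distinguish DLG-dependent binding from ETGE-dependent binding.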
# [11] = biological target: T1, Keap1/Nrf2 (Homo sapiens); experiment: Inhibition of mCherry labeled Keap1 interaction to ETGE motif from Nrf2 in human HEK293 cells at 10 uM by FRET based assay; type: cell-based; how it was run: as §2
# [12] = Therapeutic index, ratio of GI50 for mouse Hepa1c1c7 cells to CD for activation of Nrf2 in mouse Hepa1c1c7 cells assessed as concentration required to 2 fold induction of NQO1 production; type: cell-based; settings: read-out: TI
# [13] = species: Mus musculus; experiment: Increase of Nrf2 protein level in mouse Hepa1c1c7 cells at 10 uM after 3 to 6 hrs by Western blot analysis; type: functional, cell-based; how it was run: as §1
# [14] = Cytotoxicity against mouse Hepa1c1c7 cells assessed as cell viability at 200 uM after 24 to 48 hrs by SRB assay; type: cell-based; settings: read-out: Activity
# How it was run: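 Hepa1c1c7 cells exposed to compounds at up to 200 µM for 24 and 48 h. Viability determined by sulforhodamine B assay.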
# [15] = biological target: T1, Keap1/Nrf2 (Homo sapiens); experiment: Inhibition of kelch domain of Keap1 (unknown origin) interaction to high affinity ETGE motif from Nrf2 unknown origin) in presence of 0 to 1 % v/v Triton X100 by fluorescence polarization assay; type: protein assay
# [16] = biological target: Kelch-like ECH-associated protein 1 (Homo sapiens) (UniProt Q14145); experiment: Binding affinity to kelch domain of Keap1 (unknown origin) using high affinity ETGE motif from Nrf2 unknown origin) at 200 uM by fluorescence polarization assay
# Sequence of Kelch-like ECH-associated protein 1 (Homo sapiens) (Q14145 whole entry, the tested form may be a part): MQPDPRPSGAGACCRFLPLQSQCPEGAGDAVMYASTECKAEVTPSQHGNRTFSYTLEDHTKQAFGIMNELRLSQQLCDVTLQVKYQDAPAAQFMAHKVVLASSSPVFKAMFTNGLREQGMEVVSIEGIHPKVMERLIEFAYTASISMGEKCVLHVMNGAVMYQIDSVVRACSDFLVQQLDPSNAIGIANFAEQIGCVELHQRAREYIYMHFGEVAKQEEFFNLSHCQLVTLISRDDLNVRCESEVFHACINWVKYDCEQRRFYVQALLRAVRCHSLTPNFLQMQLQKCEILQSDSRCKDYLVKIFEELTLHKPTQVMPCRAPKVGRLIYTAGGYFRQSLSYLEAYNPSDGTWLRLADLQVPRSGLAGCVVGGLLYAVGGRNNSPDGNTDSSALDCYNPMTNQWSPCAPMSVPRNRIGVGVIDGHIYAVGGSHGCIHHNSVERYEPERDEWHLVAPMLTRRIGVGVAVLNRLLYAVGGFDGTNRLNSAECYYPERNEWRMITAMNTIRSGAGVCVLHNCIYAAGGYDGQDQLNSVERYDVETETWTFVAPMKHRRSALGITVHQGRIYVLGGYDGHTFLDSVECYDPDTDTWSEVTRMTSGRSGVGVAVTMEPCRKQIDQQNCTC
# T1 sequence (Q14145 whole entry, looked up, the tested form may be a part): as the sequence (Q14145 whole entry, the tested form may be a part) above
# T1 sequence (Q16236 whole entry, looked up, the tested form may be a part): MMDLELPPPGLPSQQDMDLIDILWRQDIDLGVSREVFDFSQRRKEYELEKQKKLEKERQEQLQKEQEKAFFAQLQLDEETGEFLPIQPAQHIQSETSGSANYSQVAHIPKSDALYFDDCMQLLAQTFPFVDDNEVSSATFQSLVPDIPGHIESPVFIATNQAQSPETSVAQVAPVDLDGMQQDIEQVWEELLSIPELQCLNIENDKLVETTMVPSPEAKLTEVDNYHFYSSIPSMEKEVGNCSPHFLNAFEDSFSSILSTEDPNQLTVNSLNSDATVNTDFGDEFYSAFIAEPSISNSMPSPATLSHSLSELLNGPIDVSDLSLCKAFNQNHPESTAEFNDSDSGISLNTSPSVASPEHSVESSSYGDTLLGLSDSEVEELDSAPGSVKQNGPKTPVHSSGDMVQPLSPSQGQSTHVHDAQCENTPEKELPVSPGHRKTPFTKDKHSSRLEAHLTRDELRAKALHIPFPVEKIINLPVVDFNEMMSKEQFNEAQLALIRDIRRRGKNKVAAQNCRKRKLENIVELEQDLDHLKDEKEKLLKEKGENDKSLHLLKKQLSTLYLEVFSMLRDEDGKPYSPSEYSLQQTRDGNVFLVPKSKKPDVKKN
# T3 sequence (Q16236 whole entry, the tested form may be a part): as the sequence (Q16236 whole entry, looked up, the tested form may be a part) above
# T3 sequence (Q14145 whole entry, the tested form may be a part): as the sequence (Q14145 whole entry, the tested form may be a part) above
Compound,inhibition [1],fold change (FC) [2],EC50 [3],CD [4],Activity [5],Activity [6],Activity [7],Activity [8],EC50 [9],inhibition [10],inhibition [11],selectivity ratio [12],Activity [13],viability at 200 µM [14],inhibition [15],Activity [16]
Cc1cccc(-n2cc(-c3cccc([N+](=O)[O-])c3)nn2)c1,68.9%,2.2,10 µM,1.3 µM,Active,tde,Active,inactive,–,–,–,–,–,–,–,–
Ac-WRQDIDL-OH,–,–,–,–,–,–,–,–,17.1 µM,–,–,–,–,–,–,–
C[S+]([O-])CCCCN=C=S (configuration not stated) [SULFORAPHANE],–,–,–,0.3 µM,Active,tde,Active,inactive,–,Active,inactive,250,–,–,–,–
O=[N+]([O-])c1cccc(-c2cn(-c3cccc(I)c3)nn2)c1,67.2%,4,7.1 µM,0.6 µM,Active,tde,Active,inactive,–,Active,inactive,> 1000,Active,100%,Active,Active
